Results pooled from the literature.
Compare with care: the assays were run in different laboratories.
Target: Muscle, skeletal receptor tyrosine-protein kinase (MUSK, Homo sapiens, UniProt O15146)
Residues used in one study (O15146 24-869): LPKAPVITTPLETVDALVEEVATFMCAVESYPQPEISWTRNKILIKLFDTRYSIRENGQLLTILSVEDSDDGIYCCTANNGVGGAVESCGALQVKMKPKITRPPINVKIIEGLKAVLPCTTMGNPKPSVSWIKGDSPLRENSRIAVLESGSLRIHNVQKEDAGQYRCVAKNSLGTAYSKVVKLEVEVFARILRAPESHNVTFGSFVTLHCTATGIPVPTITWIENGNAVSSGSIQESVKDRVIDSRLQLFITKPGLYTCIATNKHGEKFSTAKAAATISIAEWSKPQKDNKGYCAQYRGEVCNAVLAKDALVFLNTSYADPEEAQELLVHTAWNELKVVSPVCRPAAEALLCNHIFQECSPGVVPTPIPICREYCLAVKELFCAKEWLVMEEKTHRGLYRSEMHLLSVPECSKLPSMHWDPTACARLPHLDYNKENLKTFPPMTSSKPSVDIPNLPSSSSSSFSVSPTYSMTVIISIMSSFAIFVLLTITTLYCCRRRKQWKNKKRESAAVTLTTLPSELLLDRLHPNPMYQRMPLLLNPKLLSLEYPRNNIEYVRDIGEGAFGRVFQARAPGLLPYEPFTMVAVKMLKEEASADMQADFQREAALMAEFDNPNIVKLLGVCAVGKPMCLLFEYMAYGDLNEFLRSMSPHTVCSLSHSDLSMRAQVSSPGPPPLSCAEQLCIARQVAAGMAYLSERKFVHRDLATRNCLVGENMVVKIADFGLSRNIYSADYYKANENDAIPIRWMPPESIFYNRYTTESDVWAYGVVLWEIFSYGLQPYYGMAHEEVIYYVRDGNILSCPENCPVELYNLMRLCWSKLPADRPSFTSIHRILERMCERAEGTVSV

The remaining binding of `N#Cc1ccc(Nc2ccc3[nH]c(=O)[nH]c3c2)c(Cl)c1` is reported as 100% (cell-free assay; competition with immobilised ligand; 1 µM).
`CNC(=O)[C@@H]1CC[C@@H](n2c(-c3ccc4cnccc4c3)nc3ccc(C(=O)NCc4cccc(C(N)=O)c4)cc32)C1` has a remaining binding of 90% (binding; competition with immobilised ligand; 1 µM).
For `COc1ccnn2ncc(-c3ccnc(N(C)C)n3)c12`, the remaining binding was 93% (binding; 1 µM).
`C[C@@H](c1ccc(-n2cnc3c(N)ncnc32)cc1)N1CCc2nn(C)c(Cc3ccccc3)c2C1=O` gave a remaining binding of 68% (binding; competition with immobilised ligand; 0.1 µM).
The remaining binding of `Cc1c(NC(=O)c2cc(C(N)=O)nc3cc(F)ccc23)c(C(F)(F)F)nn1Cc1ccc(C#N)cc1` is reported as 95% (cell-free assay; competition with immobilised ligand; 1 µM).
For `N[C@H]1CCN(c2nccc(-c3cnn4ncccc34)n2)C1`, the remaining binding was 100% (binding; 1 µM).
For `Nc1ncc2c(n1)-c1c([nH]c3ccc(C#CC4CC4)cc13)CCCC2`, the remaining binding was 100% (binding; competition with immobilised ligand; 1 µM).
With `CN(CCCC(F)(F)F)c1nccc(-c2cnn3ncccc23)n1` the remaining binding was 100% (binding; 1 µM).
For `O=C(c1ccc(Nc2ncc(Cl)c(-c3cc4ccccc4s3)n2)cc1)N1CCC(N2CCCC2)CC1`, the remaining binding was 24% (binding; competition with immobilised ligand; 1 µM).
`COc1cnc(Nc2cccc(S(N)(=O)=O)c2)nc1N1CCN(c2ccccc2)CC1` gave a remaining binding of 97% (binding; competition with immobilised ligand; 1 µM).
For `CO[C@@H](C)c1c(Nc2ccc([C@@H](N(C)C(=O)C3CCS(=O)(=O)CC3)C(F)(F)F)cc2)cnc2cc(Cl)nn12`, the remaining binding was 88% (cell-free assay; competition with immobilised ligand; 1 µM).
With `O=C(NCC1CCOCC1)c1n[nH]cc1NC(=O)c1c(F)cccc1F` the remaining binding was 88% (binding; competition with immobilised ligand; 1 µM).
The remaining binding of `O=C(c1ccc(Nc2nccc(-c3cc4ccccc4s3)n2)cc1)N1CCC(N2CCCC2)CC1` is reported as 72% (binding; competition with immobilised ligand; 1 µM).
With `CCCCN(CCCC)C(=O)CN1C[C@@H](c2cc(OC)c3c(c2)OCO3)[C@H](C(=O)O)[C@H]1CC(C)(C)CCC` the remaining binding was 78.7% (cell-free assay; competition with immobilised ligand; 1 µM).
For `C[C@H]1CCN(c2nccc(-c3cnn4ncccc34)n2)C1`, the remaining binding was 80% (binding; 1 µM).
For `O=C(NCc1ncc(C(F)(F)F)cc1Cl)c1ccc2c(c1)C1(CCS(=O)(=O)CC1)[C@@H](C1CC1)N2S(=O)(=O)c1ccc(F)cc1`, the remaining binding was 79% (cell-free assay; competition with immobilised ligand; 1 µM).
The remaining binding of `CN(C)c1ncc(F)c(-c2cnn3ncccc23)n1` is reported as 100% (binding; 1 µM).
`CC(=O)c1c(NS(C)(=O)=O)c2cc(-c3ccc(Cl)cc3)c(-c3ccc(Cl)cc3Cl)nc2n(C)c1=O` has a remaining binding of 99% (cell-free assay; competition with immobilised ligand; 1 µM).
The remaining binding of `CN(c1nccc(-c2cnn3ncccc23)n1)C1CC1` is reported as 100% (binding; 1 µM).
`FC(F)(F)c1ccc2c(c1)nc(-c1cccnc1)n2C1CC1` gave a remaining binding of 100% (cell-free assay; competition with immobilised ligand; 1 µM).
`CN(C)c1nccc(-c2cnc3ncccn23)n1` gave a remaining binding of 83% (binding; 1 µM).
For `O=C(NCCCN1CCOCC1)c1ccc(Nc2ncc(Cl)c(-c3ccc(Cl)s3)n2)cc1`, the remaining binding was 54% (binding; competition with immobilised ligand; 1 µM).
